Source: PubChem BioAssay (Sanford-Burnham Center for Chemical Genomics)
A selection: hits, their analogues and other compounds. The true share with any hit is near 1.5%.
APJ antagonist – APJ receptor antagonism | 0.32% of 330,000 active | P35414 | AID 2521 | CHO-K1 APJ beta-arrestin complementation, luminescence | inhibition, % at 20 µM;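 active means inhibition above about 40% at 20 µM, limit read from the data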;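 further: cells challenged with 10 nM apelin-13 agonist together with compound; plate controls were apelin-13 plus DMSO wells for no effect and DMSO wells lacking apelin-13 for full effect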
CCR6 antag – antagonists of human CCR6 receptor; 0.49% of 340,000 active; P51684; AID 493098; inhibition, % at 20 µM; CHO-K1 CCR6 PathHunter beta-arrestin, luminescence, CCL20-stimulated;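 active means compounds whose inhibition of the agonist-driven luminescence signal at 20 µM reaches about 50%, limit read from the data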;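 further: cells stimulated with CCL20 at 14 nM final; plate controls were DMSO with CCL20 for no effect and DMSO without agonist for full effect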
EBI2 antag – EBI2 (human) antagonism; 0.81% of 360,000 active; P32249; EBI2 beta-arrestin recruitment, luminescence, 7a,25-OHC stimulated; inhibition, % at 5 µM; AID 651636; in the data active means inhibition above about 38%;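 further: enzyme fragment complementation signal reports receptor beta-arrestin coupling in cells; 0% = agonist plus DMSO wells and 100% = wells without agonist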
APJ ag – APJ receptor agonism | P35414 | CHO-K1 APJ PathHunter beta-arrestin, luminescence; 0% DMSO wells, 100% apelin | activation, % at 20 µM | 0.11% of 330,000 active;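 active means activation more than six SD over the plate average, tested at 20 µM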;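 further: 0% = DMSO alone and 100% = apelin-13 at 10 nM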
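Material: CHO-K1 APJ beta-arrestin complementation cell line; Input: cell density 1000 per well; Incubation: compound stimulation 90 min at 25 °C, detection 60 min; Signal: luminescence from split beta-galactosidase complementation, Galacton Star/Emerald II substrate; Controls: DMSO-only wells as negative, 10 nM Apelin-13 as positive control.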
CXCR6 inh – CXCR6 (human) receptor inhibition | O00574 | CHO-K1 PathHunter CXCR6 beta-arrestin, luminescence | inhibition, % at 20 µM | 0.36% of 360,000 active | AID 602244; in the data active means inhibition above about 34%, passing the limit was not always enough;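 further: antagonist mode with CXCL16 agonist at 10 nM final; 0% = 10 nM CXCL16 with DMSO and 100% = unstimulated wells without agonist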
Target sequence (O00574 whole entry, looked up): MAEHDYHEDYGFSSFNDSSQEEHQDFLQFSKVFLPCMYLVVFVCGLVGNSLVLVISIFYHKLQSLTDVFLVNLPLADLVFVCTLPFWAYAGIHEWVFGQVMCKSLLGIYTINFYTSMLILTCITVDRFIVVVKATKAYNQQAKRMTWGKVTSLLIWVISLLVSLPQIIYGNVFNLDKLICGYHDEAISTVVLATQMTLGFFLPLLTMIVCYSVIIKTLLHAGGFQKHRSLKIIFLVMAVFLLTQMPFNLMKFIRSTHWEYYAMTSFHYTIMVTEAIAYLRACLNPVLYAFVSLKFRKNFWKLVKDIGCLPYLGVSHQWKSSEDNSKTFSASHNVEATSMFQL
APJ ag confirm – confirmation of human APJ apelin receptor agonists; shares compounds with APJ ag; CHO-K1 APJ PathHunter beta-arrestin, luminescence; activation, % at 20 µM; 10% of 310 active; AID 2764;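 active means activation above 40%, taking the highest of four retests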;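 further: plate controls were DMSO wells for no effect and apelin-13 at 10 nM for full effect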
Numbers without * were called inactive.

COc1ccc(/C=N/Nc2cc(C)nc3ccc(Br)cc23)cc1 was read as APJ antagonist -6.2, CCR6 antag 1.1, EBI2 antag -14.3, APJ ag 16.7*, CXCR6 inh -3.5 and APJ ag confirm 36.8.
`N/C(=N\OC(=O)c1ccccc1)c1ccncc1` gave APJ antagonist -58.5, CCR6 antag -9.2, EBI2 antag -6.8, APJ ag 3.6 and CXCR6 inh -0.9.
For Cc1ccc(-n2nnc3c(=O)oc4ccccc4c32)cc1 the results were APJ antagonist -28.1, CCR6 antag -14.5, EBI2 antag -19.3, APJ ag 32.3*, CXCR6 inh 23.8 and APJ ag confirm 36.7.
`O=C1NN(c2cccc(Br)c2)C(=O)/C1=C\c1ccc(O)cc1` gave APJ antagonist 22.5, CCR6 antag 26.7, EBI2 antag 2.1, APJ ag -7.3 and CXCR6 inh 2.6.
Cc1cc2ccccn2c1C(=O)c1nc(NCc2ccco2)ncc1Cl was read as APJ antagonist 14.0, CCR6 antag 21.5, EBI2 antag 10.3, APJ ag 39.9*, CXCR6 inh 12.7 and APJ ag confirm 39.8.
`COc1ccc2sc(N(CCCN(C)C)C(=O)c3ccc(S(=O)(=O)N4CCc5ccccc5C4)cc3)nc2c1` gave APJ antagonist -12.1, CCR6 antag -1.5, EBI2 antag 12.1, APJ ag 49.7*, CXCR6 inh 3.2 and APJ ag confirm 34.4.
OCC(CO)c1cnnc2ccccc12 was read as CCR6 antag -4.1, EBI2 antag -3.0 and CXCR6 inh -2.9.
CN[C@@H](CO)C(=O)NC[C@H]1O[C@@H](n2cnc3c(N)ncnc32)[C@H](O)[C@@H]1O was read as EBI2 antag 4.0 and CXCR6 inh 1.3.
CCCCNC(=O)c1ccc2nc(CC)c(N(CC)CCOC)n2c1 was read as EBI2 antag -8.3 and CXCR6 inh 2.3.
Cc1nc2ccc(C(=O)N3CCN(C(=O)c4ccco4)CC3)cn2c1N(C)C(=O)CCc1ccccc1 was read as EBI2 antag -4.9 and CXCR6 inh -2.6.
For Cc1ccc(NC(=O)C/C(N)=N/OC(=O)Nc2ccc(C)c(Cl)c2)cc1 the results were APJ antagonist -39.8, CCR6 antag -17.6, EBI2 antag 1.5, APJ ag 27.0*, CXCR6 inh -37.4 and APJ ag confirm 26.1.
For CC1(C(=O)NC(=S)NNC(=O)c2ccncc2)CCCCC1 the results were APJ antagonist 34.7, CCR6 antag 29.5, EBI2 antag 3.1, APJ ag -5.1 and CXCR6 inh 16.9.
For CCCc1nc2ccc(Br)cn2c1Cc1cccc(Cl)c1 the results were EBI2 antag 2.9 and CXCR6 inh 6.9.
For CCN1CCN(CCNC(=O)c2cc(Cl)c(NC(=O)C3=C(C)OCCS3)cc2OC)CC1 the results were APJ antagonist -13.4, CCR6 antag -6.6, EBI2 antag 7.0, APJ ag 23.9*, CXCR6 inh 5.1 and APJ ag confirm 2.3.
COC1(C)CC2C(CC1OC(=O)c1cc([N+](=O)[O-])cc([N+](=O)[O-])c1)C2(C)C (stereo unspecified) was read as APJ antagonist -52.3, CCR6 antag -61.0, EBI2 antag 4.9, APJ ag 13.5*, CXCR6 inh -11.7 and APJ ag confirm 20.7.
For CCCC(=O)N1CCC1(C)C(=O)Nc1ccc2c(c1)OCCO2 (stereo unspecified) the results were EBI2 antag -7.8 and CXCR6 inh 2.5.
For O=C(NCc1ccc(F)cc1)c1cc(C2CCCN(S(=O)(=O)c3ccccc3)C2)on1 (stereo unspecified) the results were EBI2 antag 19.4 and CXCR6 inh 4.9.
COc1cc(CNC(=O)OCC(C)C)cc(OC)c1OC was read as APJ antagonist 4.2, CCR6 antag 3.5, EBI2 antag -2.1, APJ ag 18.4*, CXCR6 inh -3.8 and APJ ag confirm 6.5.
For CCCCc1ccc(N/C(N)=N/c2nc(C)cc(C)n2)cc1 the results were APJ antagonist -28.0, CCR6 antag -1.9, EBI2 antag -18.4, APJ ag 43.5*, CXCR6 inh 2.7 and APJ ag confirm 16.8.
Screening O=C(/C=C/c1ccccc1)Nc1ccc(N2CCCCC2)cc1 returned APJ antagonist -10.1, CCR6 antag 23.5, EBI2 antag 25.1 and CXCR6 inh 0.4.
`CCOC(=O)c1ccc(S(=O)(=O)N2CCN(CCC#N)CC2)cc1` gave APJ antagonist -43.7, CCR6 antag 0.9, EBI2 antag -11.9, APJ ag -3.8 and CXCR6 inh -8.9.
Cc1ccc(Cl)cc1NC(=O)c1cc2ccccc2cc1O was read as APJ antagonist -69.5, CCR6 antag -66.4, EBI2 antag -3.5, APJ ag 21.6*, CXCR6 inh -16.4 and APJ ag confirm 33.5.
`COc1cc(/C=C2/C(=O)NN(c3ccc(C)c(Cl)c3)C2=O)cc([N+](=O)[O-])c1O` gave APJ antagonist 37.0, CCR6 antag 42.1, EBI2 antag 5.4, APJ ag -6.2 and CXCR6 inh 37.0.
Screening Cc1cc(C)n(-c2nc(N(c3ccccc3)c3ccccc3)nc(-n3nc(C)cc3C)n2)n1 returned APJ antagonist -13.9, CCR6 antag 17.2, EBI2 antag -86.5, APJ ag 36.0*, CXCR6 inh 31.9 and APJ ag confirm 13.9.
N/C(=N\OC(=O)c1ccc(Br)cc1)c1ccncc1 was read as APJ antagonist -24.4, CCR6 antag -14.5, EBI2 antag -11.4, APJ ag 12.3*, CXCR6 inh -13.1 and APJ ag confirm 26.4.
`COc1ccc(-c2nn(-c3ccccc3)cc2/C=N/N2C(=O)CSC2=S)cc1` gave APJ antagonist -62.3, CCR6 antag -8.6, EBI2 antag -9.8, APJ ag 17.9*, CXCR6 inh -11.5 and APJ ag confirm 22.3.
Screening COc1ccc(-c2cc(-c3nc4ccccn4c3NCc3ccccc3)ccc2OC)cc1 returned APJ antagonist -28.5, CCR6 antag 6.7, EBI2 antag -132.4, APJ ag 23.1*, CXCR6 inh 15.7 and APJ ag confirm 5.4.
Cc1ccc2nc(N(CCCN(C)C)C(=O)c3ccc(S(=O)(=O)N4CCc5ccccc5C4)cc3)sc2c1 was read as APJ antagonist -40.4, CCR6 antag 13.0, EBI2 antag 7.7, APJ ag 78.7*, CXCR6 inh -8.7 and APJ ag confirm 46.1*.
For Cc1c(C(=O)Nc2cccc(C(F)(F)F)c2)oc2ccc(S(=O)(=O)N3CCOCC3)cc12 the results were APJ antagonist -18.1, CCR6 antag -17.0, EBI2 antag -25.7, APJ ag 21.5*, CXCR6 inh -5.9 and APJ ag confirm 17.1.
For CC1(C)CC(=O)C(C=Nc2ccc(O)c(N=CC3=C(O)CC(C)(C)CC3=O)c2)=C(O)C1 the results were APJ antagonist -11.4, CCR6 antag -13.8, EBI2 antag -3.4, APJ ag 0.0 and CXCR6 inh 22.5.
